Assay results taken from ChEMBL document CHEMBL1122413, “Chloralanyl and propargylglycyl dipeptides. Suicide substrate containing antibacterials” (1983).
Where a SMILES comes first, the peptide text is derived from it. [ ]: non-standard residue; d: D form. Pra = C#CC[CH](N)C(=O)O

Test system: Escherichia coli
Test: Minimum inhibitory concentration against Escherichia coli
Format: functional
Conditions: not given
Summary of the method: (§1)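 Agar dilution on defined peptide susceptibility medium with peptide in serial twofold dilutions. Strains subcultured on blood or chocolate agar. Inoculum from overnight culture in liquid peptide medium, diluted to approx 1×10^7 cfu/mL, applied by Steers replicator. Plates incubated overnight at 37 °C. MIC taken as lowest concentration permitting fewer than ten colonies at 16–18 h.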

SMILES | MIC
C#CCC(N)C(=O)NC(CC#C)C(=O)O.O=C(O)C(F)(F)F (stereo not given) (H-[Pra]-[Pra]-OH; configuration not given here) | > 100 µg/mL
C#CC[C@H](N)C(=O)N[C@@H](C)C(=O)O.O=C(O)C(F)(F)F | > 100 µg/mL
C#CC[C@@H](N)C(=O)N[C@@H](C)C(=O)O.O=C(O)C(F)(F)F | > 100 µg/mL
C#CC[C@@H](NC(=O)[C@H](N)CCl)C(=O)O.O=C(O)C(F)(F)F | > 100 µg/mL
C#CC[C@H](N)C(=O)O | > 100 µg/mL

Test system: Klebsiella aerogenes
Test: Minimum inhibitory concentration against Enterobacter aerogenes
Format: functional
Conditions: not given
Summary of the method: as §1

SMILES | MIC
C#CCC(N)C(=O)NC(CC#C)C(=O)O.O=C(O)C(F)(F)F (stereo not given) (H-[Pra]-[Pra]-OH; configuration not given here) | > 100 µg/mL
C#CC[C@H](N)C(=O)N[C@@H](C)C(=O)O.O=C(O)C(F)(F)F | > 100 µg/mL
C#CC[C@@H](N)C(=O)N[C@@H](C)C(=O)O.O=C(O)C(F)(F)F | > 100 µg/mL
C#CC[C@@H](NC(=O)[C@H](N)CCl)C(=O)O.O=C(O)C(F)(F)F | > 100 µg/mL
C#CC[C@H](N)C(=O)O | > 100 µg/mL

Test system: Enterobacter cloacae
Test: Minimum inhibitory concentration against Enterobacter cloacae
Format: functional
Conditions: not given
Summary of the method: as §1

SMILES | MIC
C#CCC(N)C(=O)NC(CC#C)C(=O)O.O=C(O)C(F)(F)F (stereo not given) (H-[Pra]-[Pra]-OH; configuration not given here) | > 100 µg/mL
C#CC[C@H](N)C(=O)N[C@@H](C)C(=O)O.O=C(O)C(F)(F)F | > 100 µg/mL
C#CC[C@@H](N)C(=O)N[C@@H](C)C(=O)O.O=C(O)C(F)(F)F | > 100 µg/mL
C#CC[C@@H](NC(=O)[C@H](N)CCl)C(=O)O.O=C(O)C(F)(F)F | > 100 µg/mL
C#CC[C@H](N)C(=O)O | > 100 µg/mL

Test system: Haemophilus influenzae
Test: Minimum inhibitory concentration against Hemophilus influenzae
Format: functional
Conditions: not given
Summary of the method: (§2)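 Agar dilution on defined peptide susceptibility medium with hemin (25 μg/mL), NAD (25 μg/mL) and Isovitalex (1%) added, peptide in serial twofold dilutions. Colonies from overnight chocolate or blood agar resuspended in liquid peptide medium to 10⁸ cfu/mL, applied by Steers replicator. Incubation overnight at 37 °C under 7% CO₂. MIC: lowest concentration giving fewer than ten colonies at 16–18 h.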

SMILES | MIC
C#CCC(N)C(=O)NC(CC#C)C(=O)O.O=C(O)C(F)(F)F (stereo not given) (H-[Pra]-[Pra]-OH; configuration not given here) | > 100 µg/mL
C#CC[C@H](N)C(=O)N[C@@H](C)C(=O)O.O=C(O)C(F)(F)F | > 100 µg/mL
C#CC[C@@H](N)C(=O)N[C@@H](C)C(=O)O.O=C(O)C(F)(F)F | > 100 µg/mL
C#CC[C@@H](NC(=O)[C@H](N)CCl)C(=O)O.O=C(O)C(F)(F)F | > 100 µg/mL
C#CC[C@H](N)C(=O)O | > 100 µg/mL

Test system: Klebsiella pneumoniae
Test: Minimum inhibitory concentration against Klebsiella pneumoniae
Format: functional
Conditions: not given
Summary of the method: as §1

SMILES | MIC
C#CCC(N)C(=O)NC(CC#C)C(=O)O.O=C(O)C(F)(F)F (stereo not given) (H-[Pra]-[Pra]-OH; configuration not given here) | > 100 µg/mL
C#CC[C@H](N)C(=O)N[C@@H](C)C(=O)O.O=C(O)C(F)(F)F | > 100 µg/mL
C#CC[C@@H](N)C(=O)N[C@@H](C)C(=O)O.O=C(O)C(F)(F)F | > 100 µg/mL
C#CC[C@@H](NC(=O)[C@H](N)CCl)C(=O)O.O=C(O)C(F)(F)F | > 100 µg/mL
C#CC[C@H](N)C(=O)O | > 100 µg/mL

Test system: Morganella morganii
Test: Minimum inhibitory concentration against Morganella morganii
Format: functional
Conditions: not given
Summary of the method: as §1

SMILES | MIC
C#CCC(N)C(=O)NC(CC#C)C(=O)O.O=C(O)C(F)(F)F (stereo not given) (H-[Pra]-[Pra]-OH; configuration not given here) | > 100 µg/mL
C#CC[C@H](N)C(=O)N[C@@H](C)C(=O)O.O=C(O)C(F)(F)F | > 100 µg/mL
C#CC[C@@H](N)C(=O)N[C@@H](C)C(=O)O.O=C(O)C(F)(F)F | > 100 µg/mL
C#CC[C@@H](NC(=O)[C@H](N)CCl)C(=O)O.O=C(O)C(F)(F)F | > 100 µg/mL
C#CC[C@H](N)C(=O)O | > 100 µg/mL

Test system: Pseudomonas aeruginosa
Test: Minimum inhibitory concentration against Pseudomonas aeruginosa
Format: functional
Conditions: not given
Summary of the method: as §1

SMILES | MIC
C#CCC(N)C(=O)NC(CC#C)C(=O)O.O=C(O)C(F)(F)F (stereo not given) (H-[Pra]-[Pra]-OH; configuration not given here) | > 100 µg/mL
C#CC[C@H](N)C(=O)N[C@@H](C)C(=O)O.O=C(O)C(F)(F)F | > 100 µg/mL
C#CC[C@@H](N)C(=O)N[C@@H](C)C(=O)O.O=C(O)C(F)(F)F | > 100 µg/mL
C#CC[C@@H](NC(=O)[C@H](N)CCl)C(=O)O.O=C(O)C(F)(F)F | > 100 µg/mL
C#CC[C@H](N)C(=O)O | > 100 µg/mL

Test system: Proteus mirabilis
Test: Minimum inhibitory concentration against Proteus mirabilis
Format: functional
Conditions: not given
Summary of the method: as §1

SMILES | MIC
C#CCC(N)C(=O)NC(CC#C)C(=O)O.O=C(O)C(F)(F)F (stereo not given) (H-[Pra]-[Pra]-OH; configuration not given here) | > 100 µg/mL
C#CC[C@H](N)C(=O)N[C@@H](C)C(=O)O.O=C(O)C(F)(F)F | > 100 µg/mL
C#CC[C@@H](N)C(=O)N[C@@H](C)C(=O)O.O=C(O)C(F)(F)F | > 100 µg/mL
C#CC[C@@H](NC(=O)[C@H](N)CCl)C(=O)O.O=C(O)C(F)(F)F | > 100 µg/mL
C#CC[C@H](N)C(=O)O | > 100 µg/mL

Test system: Salmonella typhimurium
Test: Minimum inhibitory concentration against Salmonella Typhimurium
Format: functional, Salmonella enterica subsp. enterica serovar Typhimurium
Conditions: Salmonella enterica
Summary of the method: as §1

SMILES | MIC
C#CCC(N)C(=O)NC(CC#C)C(=O)O.O=C(O)C(F)(F)F (stereo not given) (H-[Pra]-[Pra]-OH; configuration not given here) | > 100 µg/mL
C#CC[C@H](N)C(=O)N[C@@H](C)C(=O)O.O=C(O)C(F)(F)F | > 100 µg/mL
C#CC[C@@H](N)C(=O)N[C@@H](C)C(=O)O.O=C(O)C(F)(F)F | > 100 µg/mL
C#CC[C@@H](NC(=O)[C@H](N)CCl)C(=O)O.O=C(O)C(F)(F)F | > 100 µg/mL
C#CC[C@H](N)C(=O)O | > 100 µg/mL

Test system: Serratia marcescens
Test: Minimum inhibitory concentration against Serratia marcescens
Format: functional
Conditions: not given
Summary of the method: as §1

SMILES | MIC
C#CCC(N)C(=O)NC(CC#C)C(=O)O.O=C(O)C(F)(F)F (stereo not given) (H-[Pra]-[Pra]-OH; configuration not given here) | > 100 µg/mL
C#CC[C@H](N)C(=O)N[C@@H](C)C(=O)O.O=C(O)C(F)(F)F | > 100 µg/mL
C#CC[C@@H](N)C(=O)N[C@@H](C)C(=O)O.O=C(O)C(F)(F)F | > 100 µg/mL
C#CC[C@@H](NC(=O)[C@H](N)CCl)C(=O)O.O=C(O)C(F)(F)F | > 100 µg/mL
C#CC[C@H](N)C(=O)O | > 100 µg/mL

Test system: Shigella flexneri
Test: Minimum inhibitory concentration against Shigella flexneri
Format: functional
Conditions: not given
Summary of the method: as §1

SMILES | MIC
C#CCC(N)C(=O)NC(CC#C)C(=O)O.O=C(O)C(F)(F)F (stereo not given) (H-[Pra]-[Pra]-OH; configuration not given here) | > 100 µg/mL
C#CC[C@H](N)C(=O)N[C@@H](C)C(=O)O.O=C(O)C(F)(F)F | > 100 µg/mL
C#CC[C@@H](N)C(=O)N[C@@H](C)C(=O)O.O=C(O)C(F)(F)F | > 100 µg/mL
C#CC[C@@H](NC(=O)[C@H](N)CCl)C(=O)O.O=C(O)C(F)(F)F | > 100 µg/mL
C#CC[C@H](N)C(=O)O | > 100 µg/mL

Test system: Staphylococcus epidermidis
Test: Minimum inhibitory concentration against Staphylococcus epidermidis
Format: functional
Conditions: not given
Summary of the method: as §1

SMILES | MIC
C#CCC(N)C(=O)NC(CC#C)C(=O)O.O=C(O)C(F)(F)F (stereo not given) (H-[Pra]-[Pra]-OH; configuration not given here) | 3.12 µg/mL
C#CC[C@H](N)C(=O)N[C@@H](C)C(=O)O.O=C(O)C(F)(F)F | 1.56 µg/mL
C#CC[C@@H](N)C(=O)N[C@@H](C)C(=O)O.O=C(O)C(F)(F)F | > 100 µg/mL
C#CC[C@@H](NC(=O)[C@H](N)CCl)C(=O)O.O=C(O)C(F)(F)F | > 100 µg/mL
C#CC[C@H](N)C(=O)O | > 100 µg/mL

Test system: Streptococcus agalactiae
Test: Minimum inhibitory concentration against Streptococcus agalactiae
Format: functional
Conditions: not given
Summary of the method: as §2

SMILES | MIC
C#CCC(N)C(=O)NC(CC#C)C(=O)O.O=C(O)C(F)(F)F (stereo not given) (H-[Pra]-[Pra]-OH; configuration not given here) | 6.25 µg/mL
C#CC[C@H](N)C(=O)N[C@@H](C)C(=O)O.O=C(O)C(F)(F)F | > 100 µg/mL
C#CC[C@@H](N)C(=O)N[C@@H](C)C(=O)O.O=C(O)C(F)(F)F | > 100 µg/mL
C#CC[C@@H](NC(=O)[C@H](N)CCl)C(=O)O.O=C(O)C(F)(F)F | > 100 µg/mL
C#CC[C@H](N)C(=O)O | > 100 µg/mL

Test system: Staphylococcus aureus
Test: Minimum inhibitory concentration against Staphylococcus aureus
Format: functional
Conditions: not given
Summary of the method: as §1

SMILES | MIC
C#CCC(N)C(=O)NC(CC#C)C(=O)O.O=C(O)C(F)(F)F (stereo not given) (H-[Pra]-[Pra]-OH; configuration not given here) | 12.5 µg/mL
C#CC[C@H](N)C(=O)N[C@@H](C)C(=O)O.O=C(O)C(F)(F)F | > 100 µg/mL
C#CC[C@@H](N)C(=O)N[C@@H](C)C(=O)O.O=C(O)C(F)(F)F | > 100 µg/mL
C#CC[C@@H](NC(=O)[C@H](N)CCl)C(=O)O.O=C(O)C(F)(F)F | > 100 µg/mL
C#CC[C@H](N)C(=O)O | > 100 µg/mL

Test system: Enterococcus faecalis
Test: Minimum inhibitory concentration against Streptococcus faecalis
Format: functional
Conditions: not given
Summary of the method: as §1

SMILES | MIC
C#CCC(N)C(=O)NC(CC#C)C(=O)O.O=C(O)C(F)(F)F (stereo not given) (H-[Pra]-[Pra]-OH; configuration not given here) | > 100 µg/mL
C#CC[C@H](N)C(=O)N[C@@H](C)C(=O)O.O=C(O)C(F)(F)F | > 100 µg/mL
C#CC[C@@H](N)C(=O)N[C@@H](C)C(=O)O.O=C(O)C(F)(F)F | > 100 µg/mL
C#CC[C@@H](NC(=O)[C@H](N)CCl)C(=O)O.O=C(O)C(F)(F)F | > 100 µg/mL
C#CC[C@H](N)C(=O)O | > 100 µg/mL

Test system: Streptococcus pyogenes
Test: Minimum inhibitory concentration against Streptococcus pyogenes
Format: functional
Conditions: not given
Summary of the method: as §2

SMILES | MIC
C#CCC(N)C(=O)NC(CC#C)C(=O)O.O=C(O)C(F)(F)F (stereo not given) (H-[Pra]-[Pra]-OH; configuration not given here) | > 100 µg/mL
C#CC[C@H](N)C(=O)N[C@@H](C)C(=O)O.O=C(O)C(F)(F)F | > 100 µg/mL
C#CC[C@@H](N)C(=O)N[C@@H](C)C(=O)O.O=C(O)C(F)(F)F | > 100 µg/mL
C#CC[C@@H](NC(=O)[C@H](N)CCl)C(=O)O.O=C(O)C(F)(F)F | > 100 µg/mL
C#CC[C@H](N)C(=O)O | > 100 µg/mL
